How the values were obtained:
[1] = organism: Canis familiaris; experiment: The chronotropic effect tested in vitro by using isolated blood-perfused dog heart preparations; format: functional, Canis lupus familiaris
In short: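 Isolated dog sinoatrial node preparation, cross-circulated through cannulated arteries with blood from a pentobarbital-anesthetized, heparinized donor dog. Compounds were given intra-arterially by microsyringe, and sinus rate was recorded. Reported as an activity ratio: amrinone ED50 (dose giving half-maximal amrinone response) divided by the test-compound dose producing the same response.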

[2] = organism: Canis familiaris; experiment: The inotropic effect tested in vitro by using isolated blood-perfused dog heart preparations; format: functional, Canis lupus familiaris
In short: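 Isolated dog papillary muscle, blood-perfused by cross-circulation through cannulated arteries from a pentobarbital-anesthetized, heparinized donor dog. Intra-arterial microsyringe injection; developed tension recorded. Activity ratio = amrinone ED50 (half-maximal amrinone response) / test-compound dose producing an equal response.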

Structure (SMILES) | Activity [1] | Activity [2]
CN(Cc1ccc(F)cc1)CC(O)COc1ccc2nc(O)ccc2c1 (stereo unspecified) | 0 | 2.8
CCN(CCOc1ccccc1)CC(O)COc1ccc2nc(O)ccc2c1 (stereo unspecified) | 0 | 5.3
CCN(CCc1ccccc1)CC(O)COc1ccc2nc(O)ccc2c1 (stereo unspecified) | 0.8 | 6.9
Oc1ccc2cc(OCC(O)CNCc3ccccn3)ccc2n1 (stereo unspecified) | 0 | 0.6
CN(Cc1ccncc1)CC(O)COc1ccc2nc(O)ccc2c1 (stereo unspecified) | 0.1 | 2.3
Oc1ccc2cc(OCC(O)CNCc3ccc(F)cc3)ccc2n1 (stereo unspecified) | 0 | 3.5
Oc1ccc2cc(OCC(O)CNCCCc3ccccc3)ccc2n1 (stereo unspecified) | 0.4 | 3.6
COc1ccc(CNCC(O)COc2ccc3ccc(O)nc3c2)cc1OC (stereo unspecified) | -0.2 | 0
COc1ccc(CNCC(O)COc2cccc3ccc(O)nc23)cc1OC (stereo unspecified) | 0 | 0
CN(CCCSc1ccccc1)CC(O)COc1ccc2nc(O)ccc2c1 (stereo unspecified) | 4.3 | 1.3
CN(Cc1cccnc1)CC(O)COc1ccc2nc(O)ccc2c1 (stereo unspecified) | 0.3 | 1.7
Oc1ccc2cc(OCC(O)CNCc3ccc(Cl)cc3)ccc2n1 (stereo unspecified) | 0 | 4.9
CN(CC[S+]([O-])c1ccccc1)CC(O)COc1ccc2nc(O)ccc2c1 (stereo unspecified) | 0 | 2.3
CN(CCc1ccccn1)CC(O)COc1ccc2nc(O)ccc2c1 (stereo unspecified) | 0 | 2.2
CN(Cc1ccccn1)CC(O)COc1ccc2nc(O)ccc2c1 (stereo unspecified) | 0 | 2.2
CN(Cc1ccc(Cl)cc1)CC(O)COc1ccc2nc(O)ccc2c1 (stereo unspecified) | 0.1 | 4
CCN(Cc1ccccc1)CC(O)COc1cc(F)c2nc(O)ccc2c1 (stereo unspecified) | 0 | 4.1
Cc1ccc(CN(C)CC(O)COc2ccc3nc(O)ccc3c2)cc1 (stereo unspecified) | 0 | 1.7
COc1ccc(CN(C)CC(O)COc2ccc3nc(O)ccc3c2)cc1 (stereo unspecified) | 0.2 | 2.8

Structure (SMILES) | Activity [1] | Activity [2]
CCN(Cc1ccccc1)CC(O)COc1cc(C)c2nc(O)ccc2c1 (stereo unspecified) | -0.4 | 0.8
Oc1ccc2cc(OCC(O)CNCc3cccs3)ccc2n1 (stereo unspecified) | 0.8 | 3.1
CCN(Cc1ccccc1)CC(O)COc1ccc2nc(O)ccc2c1 (stereo unspecified) | 0 | 4
CN(CCCN(C)c1ccccc1)CC(O)COc1ccc2nc(O)ccc2c1 (stereo unspecified) | 0 | 1.3
CN(Cc1ccccc1)CC(O)COc1ccc2c(c1)CCC(=O)N2 (stereo unspecified) | -0.2 | 0.1
CN(CCN(C)c1ccccc1)CC(O)COc1ccc2nc(O)ccc2c1 (stereo unspecified) | 0 | 5
COc1ccc(CNCC(O)COc2ccc3nc(O)ccc3c2)cc1 (stereo unspecified) | 0 | 4.9
COc1ccc(CCNCC(O)COc2ccc3nc(O)ccc3c2)cc1OC (stereo unspecified) | -0.5 | 1.7
Oc1ccc2cc(OCC(O)CNCCc3ccccc3)ccc2n1 (stereo unspecified) | 0 | 1.5
CN(Cc1ccccc1)CC(O)COc1ccc2nc(O)c(C#N)cc2c1 (stereo unspecified) | 1.1 | 1.6
CN(CCS(=O)(=O)c1ccccc1)CC(O)COc1ccc2nc(O)ccc2c1 (stereo unspecified) | 0.1 | 2.1
Oc1ccc2cc(OCC(O)CNCc3ccccc3)ccc2n1 (stereo unspecified) | 0 | 2.2
COc1ccc(CNCC(O)COc2cccc3nc(O)ccc23)cc1OC (stereo unspecified) | 0 | 0
CN(CCSc1ccccc1)CC(O)COc1ccc2nc(O)ccc2c1 (stereo unspecified) | -1.1 | 4.5
CN(Cc1ccccc1)CC(O)COc1ccc2nc(O)ccc2c1 (stereo unspecified) | 0 | 5.1
COc1cccc(CNCC(O)COc2ccc3nc(O)ccc3c2)c1 (stereo unspecified) | 0 | 3.8
CCN(CCCc1ccccc1)CC(O)COc1ccc2nc(O)ccc2c1 (stereo unspecified) | 0.2 | 3.2
COc1ccc(CNCC(O)COc2cc(C)c3nc(O)ccc3c2)cc1OC (stereo unspecified) | 0 | 0.5
COc1ccc(CNCC(O)COc2ccc3[nH]c(=O)ccc3c2)cc1OC (stereo unspecified) [TOBORINONE] | 0 | 5.2

Reference: ChEMBL document CHEMBL1125299, “Novel positive inotropic agents: synthesis and biological activities of 6-(3-amino-2-hydroxypropoxy)-2(1H)-quinolinone derivatives” (1992)
